Measured values reported in ChEMBL document CHEMBL3232844, “Synthesis and structure activity relationships of schweinfurthin indoles” (2014).

Assays:
Type in all cases: functional
SK-MEL-2 = experiment: Cytotoxicity against human SK-MEL-2 cells
How it was run: (§1)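 Tested in a 60-cell-line human tumor panel screen; the read-out is growth inhibition, reported as GI50 for each cell line.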

[1] = Cytotoxicity against human HCT15 cells; how it was run: as §1
SF-295 = experiment: Cytotoxicity against human SF295 cells; how it was run: as §1
SK-MEL-5 = experiment: Cytotoxicity against human SK-MEL-5 cells; how it was run: as §1
MOLT-4 = experiment: Cytotoxicity against human MOLT4 cells; how it was run: as §1
LOX IMVI = experiment: Cytotoxicity against human LOXIMVI cells; how it was run: as §1
CAKI-1 = experiment: Cytotoxicity against human Caki1 cells; how it was run: as §1
[2] = Cytotoxicity against human UACC62 cells
How it was run: (§2)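 Cell line run as part of the 60-cell-line screening panel; growth inhibition was reported as a GI50 for each line.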

A498 = experiment: Cytotoxicity against human A498 cells; how it was run: as §1
TK-10 = experiment: Cytotoxicity against human TK10 cells; how it was run: as §2
SF-268 = experiment: Cytotoxicity against human SF268 cells; how it was run: as §1
786-0 = experiment: Cytotoxicity against human 786-0 cells; how it was run: as §1
CCRF-CEM = experiment: Cytotoxicity against human CCRF-CEM cells
HL-60(TB) = experiment: Cytotoxicity against human HL-60(TB) cells
How it was run: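 Tested within the NCI 60-cell-line screen, with GI50 as the read-out. Values are the average of two independent experiments. The lowest concentration tested was 10 nM.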

SR = experiment: Cytotoxicity against human SR cells; how it was run: as §2
SN12C = experiment: Cytotoxicity against human SN12C cells; how it was run: as §1
SNB-19 = experiment: Cytotoxicity against human SNB19 cells; how it was run: as §1
HCC 2998 = experiment: Cytotoxicity against human HCC2998 cells; how it was run: as §1
HT-29 = experiment: Cytotoxicity against human HT-29 cells; how it was run: as §1
[3] = Cytotoxicity against human NCI-ADR-RES cells; how it was run: as §1
KM12 = experiment: Cytotoxicity against human KM12 cells; how it was run: as §1
[4] = read-out: pLC50 (the source's name) (converted)

SMILES: COc1cc(/C=C/c2cc(O)c3cc[nH]c3c2)cc2c1O[C@]1(C)CC[C@@H](O)C(C)(C)[C@H]1C2
- GI50 (SK-MEL-2): 1120 nM
- CC50 (SK-MEL-2; [4]): 31.6 µM
- TGI (SK-MEL-2; read-out: pTGI (converted)): 7.24 µM
- GI50 ([1]; HCT-15): 324 nM
- CC50 ([1]; HCT-15, read-out: pLC50 (the source's name) (converted)): > 100 µM
- TGI ([1]; HCT-15, read-out: pTGI (converted)): 33.9 µM
- GI50 (SF-295; read-out: GI50): 230 nM
- GI50 (SF-295; read-out: pGI50 (converted)): 234 nM
- CC50 (SF-295; [4]): 6.03 µM
- TGI (SF-295; read-out: pTGI (converted)): 1000 nM
- GI50 (SK-MEL-5): 195 nM
- CC50 (SK-MEL-5; [4]): 1120 nM
- TGI (SK-MEL-5; read-out: pTGI (converted)): 457 nM
- GI50 (MOLT-4): 309 nM
- CC50 (MOLT-4; [4]): 75.9 µM
- TGI (MOLT-4; read-out: pTGI (converted)): 1780 nM
- GI50 (LOX IMVI): 363 nM
- CC50 (LOX IMVI; [4]): 4.57 µM
- TGI (LOX IMVI; read-out: pTGI (converted)): 1320 nM
- GI50 (CAKI-1): 741 nM
- LC50 (CAKI-1): 20.9 µM
- TGI (CAKI-1; read-out: pTGI (converted)): 2290 nM
- GI50 ([2]; UACC-62): 2190 nM
- CC50 ([2]; UACC-62, read-out: pLC50 (the source's name) (converted)): 43.7 µM
- TGI ([2]; UACC-62, read-out: pTGI (converted)): 7.24 µM
- GI50 (A498): 1550 nM
- CC50 (A498; [4]): 56.2 µM
- TGI (A498; read-out: pTGI (converted)): 8.91 µM
- GI50 (TK-10): 5.62 µM
- LC50 (TK-10): > 100 µM
- TGI (TK-10; read-out: pTGI (converted)): 49 µM
- GI50 (SF-268): 794 nM
- CC50 (SF-268; [4]): > 100 µM
- TGI (SF-268; read-out: pTGI (converted)): 34.7 µM
- GI50 (786-0): 372 nM
- LC50 (concentration killing 50% of cells) (786-0): 6.31 µM
- TGI (786-0; read-out: pTGI (converted)): 1820 nM
- GI50 (CCRF-CEM): 525 nM
- CC50 (CCRF-CEM; [4]): > 100 µM
- TGI (CCRF-CEM; read-out: pTGI (converted)): 36.3 µM
- GI50 (HL-60(TB)): 513 nM
- CC50 (HL-60(TB); [4]): > 100 µM
- TGI (HL-60(TB); read-out: pTGI (converted)): 8.71 µM
- GI50 (SR): 302 nM
- CC50 (SR; [4]): > 100 µM
- TGI (SR; read-out: pTGI (converted)): 9.55 µM
- GI50 (SN12C): 7.08 µM
- LC50 (SN12C): > 100 µM
- TGI (SN12C; read-out: pTGI (converted)): 67.6 µM
- GI50 (SNB-19): 1320 nM
- CC50 (SNB-19; [4]): > 100 µM
- TGI (SNB-19; read-out: pTGI (converted)): 18.2 µM
- GI50 (HCC 2998): 2880 nM
- CC50 (HCC 2998; [4]): 55 µM
- TGI (HCC 2998; read-out: pTGI (converted)): 14.5 µM
- GI50 (HT-29): 708 nM
- CC50 (HT-29; [4]): 93.3 µM
- TGI (HT-29; read-out: pTGI (converted)): 4.07 µM
- GI50 [3]: 2570 nM
- CC50 [3, 4]: > 100 µM
- TGI ([3]; read-out: pTGI (converted)): 33.9 µM
- GI50 (KM12): 457 nM
- CC50 (KM12; [4]): 9.55 µM
- TGI (KM12; read-out: pTGI (converted)): 1860 nM
